Measurements: ChEMBL document CHEMBL1828519, “Tricyclic thiazolopyrazole derivatives as metabotropic glutamate receptor 4 positive allosteric modulators” (J Med Chem, 2011)
Values after ≈ are worked out from the molar mass of the structure shown.

Columns and labels:
[1] = biological target: T1, Metabotropic glutamate receptor 4 (Homo sapiens, UniProt Q14833); experiment: Positive allosteric modulation of human mGlu4 receptor expressed in BHK cells assessed as potentiation of glutamate-induced calcium mobilization after 1 hr by FLIPR assay; type: functional, cell-based
T1 sequence (Q14833 whole entry): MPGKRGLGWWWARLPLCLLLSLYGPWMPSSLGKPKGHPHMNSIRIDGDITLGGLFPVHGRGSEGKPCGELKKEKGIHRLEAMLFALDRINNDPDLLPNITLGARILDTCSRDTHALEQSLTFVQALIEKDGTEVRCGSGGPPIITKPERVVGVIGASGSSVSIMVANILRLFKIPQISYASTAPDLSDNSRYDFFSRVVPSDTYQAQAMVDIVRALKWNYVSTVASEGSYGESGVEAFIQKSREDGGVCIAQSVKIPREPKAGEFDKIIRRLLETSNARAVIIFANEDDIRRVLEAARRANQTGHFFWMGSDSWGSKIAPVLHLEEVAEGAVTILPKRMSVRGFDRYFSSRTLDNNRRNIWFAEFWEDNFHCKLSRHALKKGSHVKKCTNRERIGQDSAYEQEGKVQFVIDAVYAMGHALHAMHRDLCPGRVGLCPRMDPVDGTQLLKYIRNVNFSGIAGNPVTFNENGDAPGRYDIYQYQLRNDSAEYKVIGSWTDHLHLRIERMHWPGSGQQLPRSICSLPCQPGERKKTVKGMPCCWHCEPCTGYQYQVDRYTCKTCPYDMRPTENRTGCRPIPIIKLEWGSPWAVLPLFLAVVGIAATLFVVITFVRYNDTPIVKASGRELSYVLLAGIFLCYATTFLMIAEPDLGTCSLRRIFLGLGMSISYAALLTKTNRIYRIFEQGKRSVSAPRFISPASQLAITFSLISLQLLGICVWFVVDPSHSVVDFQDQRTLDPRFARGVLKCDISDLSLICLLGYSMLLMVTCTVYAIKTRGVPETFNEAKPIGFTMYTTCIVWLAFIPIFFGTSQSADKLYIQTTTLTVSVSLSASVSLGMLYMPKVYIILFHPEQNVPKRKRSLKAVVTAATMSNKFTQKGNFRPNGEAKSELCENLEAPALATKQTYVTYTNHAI
In short: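 Stable BHK line co-expressing human mGlu4 and murine Gα15, plated on poly-D-lysine 24 h ahead. Cells loaded 1 h at 37 °C, 5% CO2 with Calcium 3 dye in HBSS/20 mM HEPES pH 7.4, 0.1% BSA, 2.5 mM probenecid. Test agent added with an EC20 glutamate challenge. Peak fluorescence change read by FLIPR and fitted to the Hill equation. At least two independent runs in duplicate, means reported.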

[2] = Kinetic solubility of the compound at pH 7.4 at room temperature; type: physicochemical; conditions: buffer, read-out: Kinetic_solubility
In short: (§1)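 Kinetic solubility measured from DMSO stock solutions at room temperature. Assay run at the pH named in each line.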

[3] = Apparent permeability of the compound by PAMPA assay; type: ADME
In short: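 Passive permeability measured in a PAMPA assay.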

[4] = Intrinsic clearance in rat microsomes; type: ADME, Microsome
In short: (§2)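 Intrinsic clearance measured in rat and human liver microsomes. Hepatic blood flow references given as 20 mL/min for rat and 1.5 L/min for human.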

[5] = Intrinsic clearance in human microsomes; type: ADME, Microsome; in short: as §2
[6] = Plasma protein binding in rat; type: ADME, cell-free; conditions: read-out: PPB (converted)
[7] = Plasma protein binding in human; type: ADME, cell-free; conditions: read-out: PPB (converted)
[8] = biological target: T2, Metabotropic glutamate receptor 1 (Homo sapiens, UniProt Q13255); experiment: Positive allosteric modulation of mGlu1 receptor assessed as potentiation of glutamate-induced calcium mobilization; type: functional
T2 sequence (Q13255 whole entry): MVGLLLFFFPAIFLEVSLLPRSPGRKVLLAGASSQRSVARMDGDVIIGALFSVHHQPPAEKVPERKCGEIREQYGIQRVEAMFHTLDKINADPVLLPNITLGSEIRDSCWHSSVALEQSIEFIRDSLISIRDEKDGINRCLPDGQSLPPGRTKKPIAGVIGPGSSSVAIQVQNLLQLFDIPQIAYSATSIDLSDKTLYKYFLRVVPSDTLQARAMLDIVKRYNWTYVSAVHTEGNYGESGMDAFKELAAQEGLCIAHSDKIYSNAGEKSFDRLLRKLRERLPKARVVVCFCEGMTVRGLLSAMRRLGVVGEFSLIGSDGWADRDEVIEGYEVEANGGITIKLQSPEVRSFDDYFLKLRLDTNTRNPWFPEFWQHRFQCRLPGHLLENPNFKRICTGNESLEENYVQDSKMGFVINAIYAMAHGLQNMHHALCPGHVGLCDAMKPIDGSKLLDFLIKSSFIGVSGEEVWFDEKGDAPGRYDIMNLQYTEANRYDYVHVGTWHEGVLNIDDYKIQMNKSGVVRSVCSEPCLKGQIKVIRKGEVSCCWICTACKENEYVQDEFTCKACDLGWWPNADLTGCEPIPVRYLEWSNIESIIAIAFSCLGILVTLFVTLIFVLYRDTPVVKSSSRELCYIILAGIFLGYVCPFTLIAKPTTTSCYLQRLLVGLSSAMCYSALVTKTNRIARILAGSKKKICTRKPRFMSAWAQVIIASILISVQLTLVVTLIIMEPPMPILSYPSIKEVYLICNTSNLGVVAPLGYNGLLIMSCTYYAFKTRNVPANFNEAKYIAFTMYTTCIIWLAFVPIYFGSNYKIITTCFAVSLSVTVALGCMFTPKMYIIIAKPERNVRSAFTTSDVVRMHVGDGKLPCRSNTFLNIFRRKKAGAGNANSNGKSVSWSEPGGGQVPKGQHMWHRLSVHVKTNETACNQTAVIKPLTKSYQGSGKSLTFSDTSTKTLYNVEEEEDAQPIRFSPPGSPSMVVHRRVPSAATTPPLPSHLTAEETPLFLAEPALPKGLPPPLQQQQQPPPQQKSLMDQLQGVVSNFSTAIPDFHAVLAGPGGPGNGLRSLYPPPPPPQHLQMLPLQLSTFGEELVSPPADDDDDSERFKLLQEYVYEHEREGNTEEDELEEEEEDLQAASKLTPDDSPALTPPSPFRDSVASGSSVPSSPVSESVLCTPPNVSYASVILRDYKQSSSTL

[9] = biological target: T3, Metabotropic glutamate receptor 2 (Homo sapiens, UniProt Q14416); experiment: Positive allosteric modulation of mGlu2 receptor assessed as potentiation of glutamate-induced calcium mobilization; type: functional
[10] = biological target: T4, Metabotropic glutamate receptor 3 (Homo sapiens, UniProt Q14832); experiment: Positive allosteric modulation of mGlu3 receptor assessed as potentiation of glutamate-induced calcium mobilization; type: functional
T4 sequence (Q14832 whole entry): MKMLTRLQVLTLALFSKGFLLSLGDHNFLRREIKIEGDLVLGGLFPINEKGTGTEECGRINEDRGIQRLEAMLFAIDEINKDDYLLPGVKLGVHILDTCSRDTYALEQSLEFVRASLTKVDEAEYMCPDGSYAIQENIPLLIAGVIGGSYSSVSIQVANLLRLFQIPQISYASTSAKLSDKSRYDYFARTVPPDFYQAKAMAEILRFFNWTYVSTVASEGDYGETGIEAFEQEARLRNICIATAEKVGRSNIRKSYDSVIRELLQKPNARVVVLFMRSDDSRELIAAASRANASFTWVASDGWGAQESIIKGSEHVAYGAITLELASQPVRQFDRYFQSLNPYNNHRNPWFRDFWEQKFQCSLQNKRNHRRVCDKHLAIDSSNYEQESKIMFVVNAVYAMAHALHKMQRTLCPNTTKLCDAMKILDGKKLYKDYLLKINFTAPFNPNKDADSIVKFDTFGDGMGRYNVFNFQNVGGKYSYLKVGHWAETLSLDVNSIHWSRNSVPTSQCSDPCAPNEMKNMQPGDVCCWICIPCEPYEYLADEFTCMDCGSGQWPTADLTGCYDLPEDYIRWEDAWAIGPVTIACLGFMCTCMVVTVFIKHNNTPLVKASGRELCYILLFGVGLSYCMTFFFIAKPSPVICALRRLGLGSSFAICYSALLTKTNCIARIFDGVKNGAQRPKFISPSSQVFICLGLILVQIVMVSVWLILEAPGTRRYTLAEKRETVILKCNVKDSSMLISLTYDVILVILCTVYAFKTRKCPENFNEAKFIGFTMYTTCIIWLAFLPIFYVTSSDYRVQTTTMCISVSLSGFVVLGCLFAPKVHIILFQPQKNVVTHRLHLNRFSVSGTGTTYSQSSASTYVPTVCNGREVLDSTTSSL

[11] = biological target: T5, Metabotropic glutamate receptor 5 (Homo sapiens, UniProt P41594); experiment: Positive allosteric modulation of mGlu5 receptor assessed as potentiation of glutamate-induced calcium mobilization; type: functional
T5 sequence (P41594 whole entry): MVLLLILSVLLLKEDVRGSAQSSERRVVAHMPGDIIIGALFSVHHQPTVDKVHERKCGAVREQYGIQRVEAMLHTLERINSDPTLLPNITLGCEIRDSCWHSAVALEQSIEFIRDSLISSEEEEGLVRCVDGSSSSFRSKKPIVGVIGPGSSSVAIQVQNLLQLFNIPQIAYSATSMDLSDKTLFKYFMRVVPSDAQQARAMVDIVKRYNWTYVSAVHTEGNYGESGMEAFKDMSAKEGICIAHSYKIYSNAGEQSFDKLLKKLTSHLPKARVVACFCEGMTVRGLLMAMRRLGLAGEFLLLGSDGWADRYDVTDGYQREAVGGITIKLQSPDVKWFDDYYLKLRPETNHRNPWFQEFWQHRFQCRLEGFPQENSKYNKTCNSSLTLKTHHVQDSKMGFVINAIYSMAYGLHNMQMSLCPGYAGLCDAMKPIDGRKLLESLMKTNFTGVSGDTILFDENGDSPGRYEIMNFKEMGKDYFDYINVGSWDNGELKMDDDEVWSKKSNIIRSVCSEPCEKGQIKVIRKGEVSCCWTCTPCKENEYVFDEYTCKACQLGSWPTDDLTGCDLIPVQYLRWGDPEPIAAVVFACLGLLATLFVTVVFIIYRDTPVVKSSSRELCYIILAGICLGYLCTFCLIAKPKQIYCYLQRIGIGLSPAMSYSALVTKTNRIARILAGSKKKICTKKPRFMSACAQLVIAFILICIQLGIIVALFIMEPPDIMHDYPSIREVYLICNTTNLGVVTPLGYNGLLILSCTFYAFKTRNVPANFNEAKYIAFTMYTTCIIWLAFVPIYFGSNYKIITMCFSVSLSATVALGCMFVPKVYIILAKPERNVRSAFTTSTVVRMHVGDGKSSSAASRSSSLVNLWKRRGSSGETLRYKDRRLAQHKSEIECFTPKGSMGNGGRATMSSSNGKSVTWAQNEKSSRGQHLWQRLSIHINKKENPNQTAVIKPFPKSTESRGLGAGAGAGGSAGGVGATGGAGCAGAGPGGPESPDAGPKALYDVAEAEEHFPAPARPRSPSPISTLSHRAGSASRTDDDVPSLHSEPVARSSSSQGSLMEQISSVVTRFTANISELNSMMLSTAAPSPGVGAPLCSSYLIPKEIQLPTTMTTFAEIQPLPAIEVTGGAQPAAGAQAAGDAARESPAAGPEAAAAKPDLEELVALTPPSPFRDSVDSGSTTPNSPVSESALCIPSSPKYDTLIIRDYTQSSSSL

[12] = biological target: T6, Metabotropic glutamate receptor 7 (Homo sapiens, UniProt Q14831); experiment: Positive allosteric modulation of mGlu7 receptor assessed as potentiation of glutamate-induced calcium mobilization; type: functional
T6 sequence (Q14831 whole entry): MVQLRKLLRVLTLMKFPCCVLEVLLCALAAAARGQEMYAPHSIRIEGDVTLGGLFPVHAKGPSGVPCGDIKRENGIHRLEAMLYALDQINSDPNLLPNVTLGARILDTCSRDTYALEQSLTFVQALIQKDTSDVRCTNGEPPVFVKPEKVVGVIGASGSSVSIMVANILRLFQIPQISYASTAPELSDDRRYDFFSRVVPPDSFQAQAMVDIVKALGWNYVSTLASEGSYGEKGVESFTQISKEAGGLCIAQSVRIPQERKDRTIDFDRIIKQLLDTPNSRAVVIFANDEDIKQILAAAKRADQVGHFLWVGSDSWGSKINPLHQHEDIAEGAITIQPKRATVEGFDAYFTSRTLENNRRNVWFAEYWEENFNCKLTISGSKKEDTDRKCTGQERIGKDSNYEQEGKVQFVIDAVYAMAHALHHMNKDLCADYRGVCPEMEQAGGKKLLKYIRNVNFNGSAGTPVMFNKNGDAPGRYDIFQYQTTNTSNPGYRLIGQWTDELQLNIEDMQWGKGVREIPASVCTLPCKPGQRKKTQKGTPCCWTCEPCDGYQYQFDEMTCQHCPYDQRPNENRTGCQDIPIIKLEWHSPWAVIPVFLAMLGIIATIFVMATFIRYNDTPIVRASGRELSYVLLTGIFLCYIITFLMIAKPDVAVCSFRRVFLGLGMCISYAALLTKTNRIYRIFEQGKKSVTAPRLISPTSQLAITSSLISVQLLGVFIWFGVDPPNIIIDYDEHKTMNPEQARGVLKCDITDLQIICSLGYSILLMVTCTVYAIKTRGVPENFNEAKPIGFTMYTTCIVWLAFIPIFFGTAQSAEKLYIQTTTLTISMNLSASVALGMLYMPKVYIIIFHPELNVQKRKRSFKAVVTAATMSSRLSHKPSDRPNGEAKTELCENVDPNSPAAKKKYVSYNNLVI

[13] = biological target: T2, Metabotropic glutamate receptor 1; experiment: Negative allosteric modulation of mGlu1 receptor
[14] = biological target: T3, Metabotropic glutamate receptor 2; experiment: Negative allosteric modulation of mGlu2 receptor
[15] = biological target: T4, Metabotropic glutamate receptor 3; experiment: Negative allosteric modulation of mGlu3 receptor
[16] = biological target: T5, Metabotropic glutamate receptor 5; experiment: Negative allosteric modulation of mGlu5 receptor
[17] = biological target: T6, Metabotropic glutamate receptor 7; experiment: Negative allosteric modulation of mGlu7 receptor
[18] = Lipophilicity, log D of the compound at pH 7.4; type: physicochemical; conditions: buffer
[19] = Kinetic solubility of the compound at pH 1.5 at room temperature; type: physicochemical; conditions: buffer, read-out: Kinetic_solubility; in short: as §1
P-gp (MDR1) [20] = experiment: Apparent permeability from apical to basolateral side of dog MDCK cells expressing human MDR1 by P-gp substrate assay; type: ADME, cell-based, Canis lupus familiaris
In short: (§3)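 MDCK cells transfected with human MDR1, used as a P-gp substrate assay. Permeability measured in both directions, apical-to-basolateral and basolateral-to-apical. The efflux ratio is taken as B→A over A→B.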

P-gp (MDR1) [21] = experiment: Apparent permeability from basolateral to apical side of dog MDCK cells expressing human MDR1 by P-gp substrate assay; type: ADME, cell-based, Canis lupus familiaris; in short: as §3
[22] = Fraction unbound in rat brain; type: ADME, tissue-based
In short: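 Brain free fraction determined by dialysis of rat brain homogenate.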

[23] = Fraction unbound in rat plasma; type: ADME, cell-free
[24] = Plasma concentration in Sprague-Dawley rat at 10 mg/kg, po after 1 hr; type: ADME, organism-based; design: dose 10 mg/kg, route oral
In short: (§4)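 Sprague-Dawley rats given 10 mg/kg orally as a suspension in 20% aqueous hydroxypropyl-β-cyclodextrin. Plasma and brain levels taken at 1 h post-dose. Brain/plasma ratio derived from these levels.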

[25] = Drug uptake in Sprague-Dawley rat brain at 10 mg/kg, po after 1 hr; type: ADME, organism-based; design: dose 10 mg/kg, route oral; conditions: read-out: Drug uptake; in short: as §4
[26] = Ratio of drug level in brain to plasma of Sprague-Dawley rat at 10 mg/kg, po after 1 hr; type: ADME, organism-based; design: dose 10 mg/kg, route oral; conditions: read-out: BPR; in short: as §4
[27] = Fraction unbound in human plasma; type: ADME, cell-free
[28] = biological target: T1, Metabotropic glutamate receptor 4; experiment: Positive allosteric modulation of human mGlu4 receptor expressed in BHK cells assessed as potentiation of glutamate-induced response after 1 hr by FLIPR assay relative to glutamate; type: cell-based
In short: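 BHK cells stably co-expressing human mGlu4 and murine G-protein […], grown in DMEM at 37 °C, 5% CO₂. Cells seeded 24 h before assay, then loaded with Calcium 3 no-wash dye in HBSS/HEPES pH 7.4 with 0.1% BSA and 2.5 mM probenecid for 1 h at 37 °C. FLIPR calcium read after stimulation with EC₂₀ glutamate plus compound. Emax is percent of maximal glutamate response. Mean of ≥2 independent duplicate experiments.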

[29] = Drug uptake in Sprague-Dawley rat cerebrospinal fluid at 10 mg/kg, sc after 1 hr

Row | SMILES | EC50 [1] [µM] | solubility kinetic [2] [µM] | Papp [3] [nm/s] | CL [4] [mL/min] | CL [5] [L/min] | fraction unbound [6] | fraction unbound [7] | EC50 [8] [µM] | EC50 [9] [µM] | EC50 [10] [µM] | EC50 [11] [µM] | EC50 [12] [µM] | IC50 [13] [µM] | IC50 [14] [µM] | logD [18] | solubility kinetic [19] [µM] | fraction unbound [22] | fraction unbound [23] | concentration at 1 h [24] [µg/mL] | concentration at 1 h [25] [ng/g] | other results
1 | c1ccc(Nc2nc3c(s2)CCc2[nH]ncc2-3)nc1 | 0.22 | 0.1 (≈ 0.0269 µg/mL) | 30 | 37 | 5.6 | 0.023 | 0.008 | > 10 | > 10 | > 10 | > 10 | > 10 | > 10 | > 10 | 4 | 220 (≈ 59.3 µg/mL) | 0.0043 | 0.023 | 0.987 | 517 | IC50 [15]: > 10 µM; IC50 [16]: > 10 µM; IC50 [17]: > 10 µM; Papp A→B (P-gp (MDR1) [20]): 220 nm/s; Papp B→A (P-gp (MDR1) [21]): 77 nm/s; Kp at 1 h [26]: 0.5
2 | c1cnc(Nc2nc3c(s2)CCCc2[nH]ncc2-3)nc1 | 0.007 | 3 (≈ 0.853 µg/mL) | 15 | 92 | 9 | 0.006 | 0.031 | > 10 | > 10 | > 10 | > 10 | > 10 | > 10 | > 10 | 3.8 | 100 (≈ 28.4 µg/mL) | 0.016 | 0.006 | 0.0007 | 3.1 | IC50 [15]: > 10 µM; IC50 [16]: > 10 µM; IC50 [17]: > 10 µM; Papp A→B (P-gp (MDR1) [20]): 330 nm/s; Papp B→A (P-gp (MDR1) [21]): 210 nm/s
3 | c1ccc(Nc2nc3c(s2)CCCc2[nH]ncc2-3)nc1 | 0.009 | 1.2 (≈ 0.34 µg/mL) | 94 | 36 | 10 | 0.011 | 0.006 | > 10 | > 10 | > 10 | > 10 | > 10 | > 10 | > 10 | 5 | 240 (≈ 68 µg/mL) | 0.0043 | 0.011 | 0.259 | 200 | IC50 [15]: > 10 µM; IC50 [16]: > 10 µM; IC50 [17]: > 10 µM; Papp A→B (P-gp (MDR1) [20]): 240 nm/s; Papp B→A (P-gp (MDR1) [21]): 130 nm/s; Kp at 1 h [26]: 0.8
4 | c1ccc(Nc2nc(-c3cn[nH]c3)cs2)nc1 | 0.41 | 120 (≈ 29.2 µg/mL) | 329 | 61 | 11 | – | – | – | – | – | – | – | – | – | 3.1 | 220 (≈ 53.5 µg/mL) | 0.014 | 0.092 | 0.766 | 744 | fraction unbound [27]: 0.035; Emax [28]: 72%; Kp at 1 h [26]: 1; concentration at 1 h [29]: 0.052 µg/mL
